From ChEMBL document CHEMBL4382238, “Synthesis of isatin based N1-alkylated 3-β-C-glycoconjugated-oxopropylidene oxindoles as potent antiplasmodial agents” (Eur J Med Chem, 2019)

Experiments:
Plasmodium falciparum [1] = assay: Antiplasmodial activity against chloroquine-sensitive Plasmodium falciparum 3D7 asynchronous cultures infected in human erythrocytes after 72 hrs by SYBR green1 staining based fluorescence assay; assay type: functional, organism-based; conditions: 3D7, 72 h
In short: (§1)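 Parasites kept in human erythrocytes at 5% hematocrit in RPMI-1640 (HEPES) with 0.5% AlbuMaxII, 0.2% glucose, bicarbonate, 15 µM hypoxanthine, 37 °C CO2. Two-fold serial dilutions spanning […]; asynchronous culture at 0.8-1% parasitaemia, 1% haematocrit; 72 h, 37 °C. Lytic buffer with SYBR Green (1x final), 2 h dark, RT; Ex 485/Em 535 nm. IC50 from DNA signal versus drug-free controls; at least duplicate determinations.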

Plasmodium falciparum [2] = assay: Antiplasmodial activity against chloroquine-resistant Plasmodium falciparum K1 asynchronous cultures infected in human erythrocytes after 72 hrs by SYBR green1 staining based fluorescence assay; assay type: functional, organism-based; conditions: K1, 72 h; in short: as §1
[3] = Selectivity index, ratio of CC50 for African green monkey Vero cells to IC50 for chloroquine-resistant Plasmodium falciparum K1 asynchronous cultures infected in human erythrocytes; assay type: toxicity, cell-based; conditions: read-out: Ratio CC50/IC50
[4] = Selectivity index, ratio of CC50 for African green monkey Vero cells to IC50 for chloroquine-sensitive Plasmodium falciparum 3D7 asynchronous cultures infected in human erythrocytes; assay type: toxicity, cell-based; conditions: read-out: Ratio CC50/IC50
[5] = Cytotoxicity against African green monkey Vero cells measured after 72 hrs by resazurin assay; assay type: cell-based; conditions: chlorocebus sabaeus
In short: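 VERO monkey kidney cells grown in MEM with 15% FBS under 5% CO2 at 37 °C. Cells exposed to serial drug dilutions for three days. 10% resazurin then added as viability marker. Fluorescence read at excitation 530 ± 25 nm and emission 590 ± 25 nm to calculate median cytotoxic concentration (CC50). Values are the average of at least duplicate determinations.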

SMILES | IC50 (Plasmodium falciparum [1]) | IC50 (Plasmodium falciparum [2]) | selectivity ratio [3] | selectivity ratio [4] | CC50 at 72 h [5]
CCCCN1C(=O)C(O)(CC(=O)C[C@@H]2O[C@H](COC(C)=O)[C@@H](OC(C)=O)[C@H](OC(C)=O)[C@H]2OC(C)=O)c2ccccc21 (stereo partly drawn) | > 5 µM | > 5 µM |  |  | 
CC(=O)OC[C@H]1O[C@@H](CC(=O)/C=C2\C(=O)N(Cc3ccc(F)cc3)c3ccccc32)[C@H](OC(C)=O)[C@@H](OC(C)=O)[C@@H]1OC(C)=O | 0.47 µM | 1.19 µM | 100 | 253 | 119 µM
CC(=O)OC[C@H]1O[C@@H](CC(=O)/C=C2\C(=O)N(Cc3cccc(C)c3)c3ccccc32)[C@H](OC(C)=O)[C@@H](OC(C)=O)[C@@H]1OC(C)=O | 0.53 µM | 0.3 µM | 242 | 137 | 72.5 µM
CCCCN1C(=O)/C(=C\C(=O)C[C@@H]2O[C@H](COC(C)=O)[C@@H](OC(C)=O)[C@H](OC(C)=O)[C@H]2OC(C)=O)c2cc(Cl)ccc21 | 0.18 µM | 0.22 µM | 404 | 494 | 88.9 µM
CCCCN1C(=O)C(O)(CC(=O)C[C@@H]2O[C@H](COC(C)=O)[C@@H](OC(C)=O)[C@H](OC(C)=O)[C@H]2OC(C)=O)c2cc(Cl)ccc21 (stereo partly drawn) | > 5 µM | > 5 µM |  |  | 
CC(=O)OC[C@H]1O[C@@H](CC(=O)/C=C2\C(=O)N(Cc3ccccc3)c3ccccc32)[C@H](OC(C)=O)[C@@H](OC(C)=O)[C@@H]1OC(C)=O | 0.77 µM | 0.29 µM | 245 | 92.4 | 71.2 µM
CC(=O)OC[C@H]1O[C@@H](CC(=O)/C=C2\C(=O)N(Cc3cccc(C)c3)c3ccc(Cl)cc32)[C@H](OC(C)=O)[C@@H](OC(C)=O)[C@@H]1OC(C)=O | 0.17 µM | 1.04 µM | 87.5 | 535 | 91 µM
CC(=O)OC[C@H]1O[C@@H](CC(=O)CC2(O)C(=O)Nc3ccccc32)[C@H](OC(C)=O)[C@@H](OC(C)=O)[C@@H]1OC(C)=O (stereo partly drawn) | > 5 µM | > 5 µM |  |  | 
CC(=O)OC[C@H]1O[C@@H](CC(=O)CC2(O)C(=O)N(CCc3ccccc3)c3ccc(Cl)cc32)[C@H](OC(C)=O)[C@@H](OC(C)=O)[C@@H]1OC(C)=O (stereo partly drawn) | > 5 µM | > 5 µM |  |  | 
CC(=O)OC[C@H]1O[C@@H](CC(=O)CC2(O)C(=O)N(Cc3ccc(Br)cc3)c3ccc(Cl)cc32)[C@H](OC(C)=O)[C@@H](OC(C)=O)[C@@H]1OC(C)=O (stereo partly drawn) | > 5 µM | 4.81 µM |  |  | 
CC(=O)OC[C@H]1O[C@@H](CC(=O)/C=C2\C(=O)N(CCc3ccccc3)c3ccccc32)[C@H](OC(C)=O)[C@@H](OC(C)=O)[C@@H]1OC(C)=O | 0.95 µM | 0.75 µM | 86.2 | 68.1 | 64.7 µM
CCN(CC)CCCC(C)Nc1ccnc2cc(Cl)ccc12 (stereo not drawn) [CHLOROQUINE] |  |  |  |  | > 500 µM
CCCN1C(=O)C(O)(CC(=O)C[C@@H]2O[C@H](COC(C)=O)[C@@H](OC(C)=O)[C@H](OC(C)=O)[C@H]2OC(C)=O)c2ccccc21 (stereo partly drawn) | > 5 µM | > 5 µM |  |  | 
CCCN1C(=O)C(O)(CC(=O)C[C@@H]2O[C@H](COC(C)=O)[C@@H](OC(C)=O)[C@H](OC(C)=O)[C@H]2OC(C)=O)c2cc(Cl)ccc21 (stereo partly drawn) | > 5 µM | > 5 µM |  |  | 
CC(=O)OC[C@H]1O[C@@H](CC(=O)CC2(O)C(=O)N(Cc3ccc(F)cc3)c3ccccc32)[C@H](OC(C)=O)[C@@H](OC(C)=O)[C@@H]1OC(C)=O (stereo partly drawn) | > 5 µM | > 5 µM |  |  | 
CCCCN1C(=O)/C(=C\C(=O)C[C@@H]2O[C@H](COC(C)=O)[C@@H](OC(C)=O)[C@H](OC(C)=O)[C@H]2OC(C)=O)c2ccccc21 | 2.61 µM | 1.84 µM | 68.2 | 48.1 | 126 µM
CC(=O)OC[C@H]1O[C@@H](CC(=O)/C=C2\C(=O)N(Cc3ccc(Br)cc3)c3ccccc32)[C@H](OC(C)=O)[C@@H](OC(C)=O)[C@@H]1OC(C)=O | 0.23 µM | 0.8 µM | 95.7 | 333 | 76.5 µM

SMILES | IC50 (Plasmodium falciparum [1]) | IC50 (Plasmodium falciparum [2]) | selectivity ratio [3] | selectivity ratio [4] | CC50 at 72 h [5]
CC(=O)OC[C@H]1O[C@@H](CC(=O)CC2(O)C(=O)N(Cc3ccccc3)c3ccccc32)[C@H](OC(C)=O)[C@@H](OC(C)=O)[C@@H]1OC(C)=O (stereo partly drawn) | > 5 µM | > 5 µM |  |  | 
CC(=O)OC[C@H]1O[C@@H](CC(=O)CC2(O)C(=O)N(Cc3ccc(Br)cc3)c3ccccc32)[C@H](OC(C)=O)[C@@H](OC(C)=O)[C@@H]1OC(C)=O (stereo partly drawn) | > 5 µM | > 5 µM |  |  | 
CC(=O)OC[C@H]1O[C@@H](CC(=O)CC2(O)C(=O)N(Cc3ccccc3)c3ccc(Cl)cc32)[C@H](OC(C)=O)[C@@H](OC(C)=O)[C@@H]1OC(C)=O (stereo partly drawn) | > 5 µM | > 5 µM |  |  | 
CCCN1C(=O)/C(=C\C(=O)C[C@@H]2O[C@H](COC(C)=O)[C@@H](OC(C)=O)[C@H](OC(C)=O)[C@H]2OC(C)=O)c2cc(Cl)ccc21 | 1.18 µM | 0.4 µM | 239 | 81 | 95.5 µM
CC(=O)OC[C@H]1O[C@@H](CC(=O)CC2(O)C(=O)N(Cc3cccc(C)c3)c3ccccc32)[C@H](OC(C)=O)[C@@H](OC(C)=O)[C@@H]1OC(C)=O (stereo partly drawn) | > 5 µM | > 5 µM |  |  | 
CCCN1C(=O)/C(=C\C(=O)C[C@@H]2O[C@H](COC(C)=O)[C@@H](OC(C)=O)[C@H](OC(C)=O)[C@H]2OC(C)=O)c2ccccc21 | 3.59 µM | > 5 µM | < 24.9 | 34.7 | 125 µM
CC(=O)OC[C@H]1O[C@@H](CC(=O)/C=C2\C(=O)N(Cc3ccc(Br)cc3)c3ccc(Cl)cc32)[C@H](OC(C)=O)[C@@H](OC(C)=O)[C@@H]1OC(C)=O | 0.24 µM | 0.15 µM | 622 | 389 | 93.3 µM
CC(=O)OC[C@H]1O[C@@H](CC(=O)CC2(O)C(=O)Nc3ccc(Cl)cc32)[C@H](OC(C)=O)[C@@H](OC(C)=O)[C@@H]1OC(C)=O (stereo partly drawn) | > 5 µM | > 5 µM |  |  | 
CC(=O)OC[C@H]1O[C@@H](CC(=O)/C=C2\C(=O)N(CCc3ccccc3)c3ccc(Cl)cc32)[C@H](OC(C)=O)[C@@H](OC(C)=O)[C@@H]1OC(C)=O | 0.11 µM | 0.94 µM | 98.9 | 845 | 93 µM
CC(=O)OC[C@H]1O[C@@H](CC(=O)/C=C2\C(=O)Nc3ccccc32)[C@H](OC(C)=O)[C@@H](OC(C)=O)[C@@H]1OC(C)=O | 4.27 µM | > 5 µM | < 25.4 | 29.8 | 127 µM
CC(=O)OC[C@H]1O[C@@H](CC(=O)/C=C2\C(=O)N(Cc3ccccc3)c3ccc(Cl)cc32)[C@H](OC(C)=O)[C@@H](OC(C)=O)[C@@H]1OC(C)=O | 0.26 µM | 0.31 µM | 294 | 351 | 91.2 µM
CC(=O)OC[C@H]1O[C@@H](CC(=O)CC2(O)C(=O)N(CCc3ccccc3)c3ccccc32)[C@H](OC(C)=O)[C@@H](OC(C)=O)[C@@H]1OC(C)=O (stereo partly drawn) | > 5 µM | > 5 µM |  |  | 
CC(=O)OC[C@H]1O[C@@H](CC(=O)CC2(O)C(=O)N(Cc3ccc(F)cc3)c3ccc(Cl)cc32)[C@H](OC(C)=O)[C@@H](OC(C)=O)[C@@H]1OC(C)=O (stereo partly drawn) | 3.54 µM | 2.26 µM |  |  | 
CC(=O)OC[C@H]1O[C@@H](CC(=O)CC2(O)C(=O)N(Cc3cccc(C)c3)c3ccc(Cl)cc32)[C@H](OC(C)=O)[C@@H](OC(C)=O)[C@@H]1OC(C)=O (stereo partly drawn) | > 5 µM | > 5 µM |  |  | 
CC(=O)OC[C@H]1O[C@@H](CC(=O)/C=C2\C(=O)N(Cc3ccc(F)cc3)c3ccc(Cl)cc32)[C@H](OC(C)=O)[C@@H](OC(C)=O)[C@@H]1OC(C)=O | 0.32 µM | 0.25 µM | 429 | 335 | 107 µM
CC(=O)OC[C@H]1O[C@@H](CC(=O)/C=C2\C(=O)Nc3ccc(Cl)cc32)[C@H](OC(C)=O)[C@@H](OC(C)=O)[C@@H]1OC(C)=O | 2.68 µM | 2.52 µM | 48.4 | 45.5 | 122 µM
